We go through 28 compounds from ChEMBL document CHEMBL3351258, “An amidation/cyclization approach to the synthesis of N-hydroxyquinolinones and their biological evaluation as potential anti-plasmodial, anti-bacterial, and iron(II)-chelating agents” (Bioorg Med Chem Lett, 2015).

Values after ≈ are worked out from the molar mass of the structure shown. Active and inactive are the calls of the source.

Data set [1] deals with Escherichia coli. In words: Antibacterial activity against Escherichia coli ATCC 25922 incubated for 18 to 24 hrs followed by addition incubation for 18 to 24 hrs on MHA plates. In kind it is functional. Summed up:
(§1)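 Read-out is the minimum bactericidal concentration (MBC), determined separately against Escherichia coli and Staphylococcus aureus.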

Data set [2] relates to Staphylococcus aureus. In words: Antibacterial activity against Staphylococcus aureus ATCC 25923 incubated for 18 to 24 hrs followed by addition incubation for 18 to 24 hrs on MHA plates. The class given is functional. Put shortly: as §1
In data set [3] the test system is Plasmodium falciparum. As to the kind of experiment: Antiplasmodial activity against Plasmodium falciparum 3D7 incubated for 36 to 42 hrs by Giemsa staining method. The class given is functional, organism-based. Put shortly:
(§2)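 In vitro maturation assay on the chloroquine-sensitive P. falciparum 3D7 strain.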

Data set [4] concerns Staphylococcus aureus. As to the kind of experiment: Antibacterial activity against Staphylococcus aureus ATCC 25923 up to 1024 ug/ml incubated for 18 to 24 hrs followed by addition incubation for 18 to 24 hrs on MHA plates. In kind it is functional, organism-based. Summed up: as §1
Data set [5] relates to Escherichia coli. As to the kind of experiment: Antibacterial activity against Escherichia coli ATCC 25922 up to 1024 ug/ml incubated for 18 to 24 hrs followed by addition incubation for 18 to 24 hrs on MHA plates. In kind it is functional, organism-based. Summed up: as §1
For data set [6], the system named is Plasmodium falciparum. As to the kind of experiment: Antiplasmodial activity against Plasmodium falciparum 3D7 up to 5092 ug/ml incubated for 36 to 42 hrs by Giemsa staining method. The class given is functional, organism-based. The note with it: in the assay text read “5092 ng/ml” for “5092 ug/ml”. Put shortly: as §2
A short description of data set [7]: Iron chelation activity assessed as drug level causing 50% iron chelation at 20 to 500 ug/ml using FeCl2 and ferrozine. In kind it is physicochemical. The note with it: for EC50: read-out: Activity. Put shortly:
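The value is the concentration giving 50% chelation ability (50% CA), reported in mM.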

The nature of data set [8]: Iron chelation activity at 500 ug/ml using FeCl2 and ferrozine. In kind it is physicochemical.
Setting [9] is: Plasmodium falciparum, 3D7, read-out: IC50.

`O=c1c(-c2cccc3ccccc23)cc2cc(O)ccc2n1O` yielded an MBC in the data set on Escherichia coli [1] of 3.4 mM (≈ 1030 µg/mL). Also, the MBC result in the data set with Staphylococcus aureus [2] is “inactive”. For the same compound, the IC50 in the data set with Plasmodium falciparum [3] (setting [9]) amounted to 2.5 µM. Also, the outcome in the data set with Staphylococcus aureus [4] was inactive.

On to `COc1ccccc1-c1c(O)c2ccccc2n(O)c1=O`, for which the MBC result in the data set with Escherichia coli [1] and in the data set with Staphylococcus aureus [2] was “inactive” in each case. Further, the IC50 result in the data set on Plasmodium falciparum [3] is recorded as “Not Active”. Further, the outcome in the data set with Escherichia coli [5], in the data set on Staphylococcus aureus [4] and with Plasmodium falciparum [6] was inactive.

Consider `O=c1c(-c2ccc3ccccc3c2)c(O)c2ccccc2n1O`, for which the MBC entry with Escherichia coli [1] and in the data set on Staphylococcus aureus [2] was “inactive” throughout. In the data set with Plasmodium falciparum [3], the IC50 result is reported as “Not Active”. For the same compound, the result in the data set with Escherichia coli [5], in the data set on Staphylococcus aureus [4] and in the data set on Plasmodium falciparum [6] was inactive.

As to `O=c1c(-c2cccc3ccccc23)cc2cc(F)ccc2n1O`, the MBC result in the data set on Escherichia coli [1] and with Staphylococcus aureus [2] was “inactive” throughout. Also, in the data set with Plasmodium falciparum [3] (setting [9]), the half-inhibitory concentration (IC50) was found to be 1.1 µM. In addition, the EC50 in data set [7] amounted to 240 µM. The outcome in the data set on Escherichia coli [5] and in the data set on Staphylococcus aureus [4] was inactive.

Take `Cc1ccccc1-c1cc2cc3c(cc2n(O)c1=O)OCO3`: the MBC entry in the data set on Escherichia coli [1] and with Staphylococcus aureus [2] was “inactive” throughout. The IC50 in the data set with Plasmodium falciparum [3] (setting [9]) amounted to 4.6 µM. The outcome with Escherichia coli [5] and with Staphylococcus aureus [4] was inactive.

Regarding `Cc1ccccc1-c1cc2cc(O)ccc2n(O)c1=O`, the minimal bactericidal concentration (MBC) turned out to be 1.9 mM (≈ 508 µg/mL) with Escherichia coli [1] and 3.8 mM (≈ 1020 µg/mL) in the data set with Staphylococcus aureus [2]. Also, the IC50 in the data set on Plasmodium falciparum [3] (setting [9]) was 3.5 µM.

In the case of `COc1cc2cc(-c3ccccc3C)c(=O)n(O)c2cc1OC`, the MBC entry in the data set on Escherichia coli [1] and with Staphylococcus aureus [2] was “inactive” throughout. In the data set with Plasmodium falciparum [3] (setting [9]), the half-inhibitory concentration (IC50) was found to be 5.5 µM. The outcome with Escherichia coli [5] and in the data set with Staphylococcus aureus [4] was inactive.

On to `O=c1c(-c2cccc3ccccc23)cc2c3c(ccc2n1O)OCO3`, for which the MBC entry in the data set with Escherichia coli [1] was “inactive”. The same compound registered an MBC against Staphylococcus aureus [2] of 3.1 mM (≈ 1030 µg/mL). Moreover, the IC50 in the data set with Plasmodium falciparum [3] (setting [9]) was 1.9 µM. Moreover, the outcome with Escherichia coli [5] was inactive.

With `O=c1c(-c2ccccc2)c(O)c2ccccc2n1O`, the minimum bactericidal concentration (MBC) against Escherichia coli [1] worked out at 4 mM (≈ 1010 µg/mL). The MBC result in the data set with Staphylococcus aureus [2] is “inactive”. The half-maximal inhibitory concentration (IC50) entry in the data set with Plasmodium falciparum [3] is recorded as “Not Active”. The outcome in the data set on Staphylococcus aureus [4] and with Plasmodium falciparum [6] was inactive.

Turning to `Cc1ccccc1-c1cc2ccccc2n(O)c1=O`, the MBC result with Escherichia coli [1] is “inactive”. Also, the MBC against Staphylococcus aureus [2] came out at 4.1 mM (≈ 1030 µg/mL). In the data set on Plasmodium falciparum [3] (setting [9]), the IC50 worked out at 3 µM. Also, the outcome in the data set with Escherichia coli [5] was inactive.

For `O=c1c(-c2ccc3ccccc3c2)cc2ccccc2n1O`, the MBC entry in the data set on Escherichia coli [1] is “inactive”. Further, in the data set on Staphylococcus aureus [2], the minimum bactericidal concentration (MBC) was 3.6 mM (≈ 1030 µg/mL). Moreover, the IC50 in the data set with Plasmodium falciparum [3] (setting [9]) is 2.9 µM. In the data set with Escherichia coli [5], the outcome was inactive.

As to `O=c1c(-c2ccccc2C(F)(F)F)cc2ccccc2n1O`, the MBC entry in the data set on Escherichia coli [1] is “inactive”. This compound also showed an MBC in the data set with Staphylococcus aureus [2] of 3.4 mM (≈ 1040 µg/mL). Moreover, the IC50 in the data set on Plasmodium falciparum [3] (setting [9]) is 5.9 µM. Further, the result in the data set with Escherichia coli [5] was inactive.

Regarding `COc1ccccc1-c1cc2ccccc2n(O)c1=O`, the MBC turned out to be 1.9 mM (≈ 508 µg/mL) with Escherichia coli [1] and 3.8 mM (≈ 1020 µg/mL) in the data set with Staphylococcus aureus [2]. Also, the IC50 with Plasmodium falciparum [3] (setting [9]) was determined as 7.6 µM.

With `O=c1c(-c2ccccc2C(F)(F)F)c(O)c2ccccc2n1O`, the MBC result with Escherichia coli [1] and in the data set on Staphylococcus aureus [2] was “inactive” throughout. In addition, the half-maximal inhibitory concentration (IC50) result in the data set with Plasmodium falciparum [3] is “Not Active”. The result in the data set on Escherichia coli [5], with Staphylococcus aureus [4] and in the data set on Plasmodium falciparum [6] was inactive.

As to `Cc1ccccc1-c1c(O)c2ccccc2n(O)c1=O`, the MBC entry in the data set on Escherichia coli [1] and in the data set on Staphylococcus aureus [2] was “inactive” in each case. In addition, in the data set on Plasmodium falciparum [3], the half-inhibitory concentration (IC50) result is “Not Active”. Moreover, the result with Escherichia coli [5], in the data set with Staphylococcus aureus [4] and in the data set on Plasmodium falciparum [6] was inactive.

In the case of `O=c1c(-c2cccc3ccccc23)cc2cc3c(cc2n1O)OCO3`, the MBC entry in the data set on Escherichia coli [1] and in the data set with Staphylococcus aureus [2] was “inactive” in each case. In the data set with Plasmodium falciparum [3] (setting [9]), the concentration for half-maximal inhibition (IC50) was determined as 4.2 µM. The outcome in the data set with Escherichia coli [5] and in the data set with Staphylococcus aureus [4] was inactive.

For `Cc1ccccc1-c1cc2c(F)cccc2n(O)c1=O`, the MBC result in the data set on Escherichia coli [1] and in the data set on Staphylococcus aureus [2] was “inactive” each time. The half-inhibitory concentration (IC50) in the data set on Plasmodium falciparum [3] (setting [9]) amounted to 5 µM. Moreover, the EC50 in data set [7] was 280 µM. Also, the result in the data set with Escherichia coli [5] and in the data set on Staphylococcus aureus [4] was inactive.

Turning to `O=c1c(-c2cccc3ccccc23)cc2c(F)cccc2n1O`, the MBC result in the data set on Escherichia coli [1] and in the data set with Staphylococcus aureus [2] was “inactive” in each case. The concentration for half-maximal inhibition (IC50) with Plasmodium falciparum [3] (setting [9]) was 1.4 µM. Moreover, the EC50 in data set [7] stood at 240 µM. Besides, the result in the data set on Escherichia coli [5] and with Staphylococcus aureus [4] was inactive.

For `C=C[C@]1(C)C[C@H](C)C[C@H](C)[C@H]1c1c(O)ccn(O)c1=O`, the IC50 with Plasmodium falciparum [3] (setting [9]) turned out to be 0.8 µM.

As for `COc1cc2cc(-c3cccc4ccccc34)c(=O)n(O)c2cc1OC`, the MBC result in the data set on Escherichia coli [1] and in the data set with Staphylococcus aureus [2] was “inactive” each time. Also, in the data set with Plasmodium falciparum [3] (setting [9]), the IC50 was 5 µM. The outcome with Escherichia coli [5] and in the data set with Staphylococcus aureus [4] was inactive.

As to `O=c1c(-c2cccc3ccccc23)c(O)c2ccccc2n1O`, the MBC result with Escherichia coli [1] is “inactive”. The compound further displayed a minimal bactericidal concentration (MBC) in the data set with Staphylococcus aureus [2] of 1.7 mM (≈ 516 µg/mL). For the same compound, the concentration for half-maximal inhibition (IC50) entry in the data set with Plasmodium falciparum [3] was “Not Active”. Further, the EC50 in data set [7] was determined as 280 µM. Moreover, the result with Escherichia coli [5] and with Plasmodium falciparum [6] was inactive.

`O=c1c(-c2cccc3ccccc23)cc2ccccc2n1O`: the MBC entry with Escherichia coli [1] and in the data set with Staphylococcus aureus [2] was “inactive” in each case. Further, in the data set on Plasmodium falciparum [3] (setting [9]), the IC50 was 2.6 µM. In addition, the result in the data set with Escherichia coli [5] and in the data set on Staphylococcus aureus [4] was inactive.

In the case of `Cc1ccccc1-c1cc2c3c(ccc2n(O)c1=O)OCO3`, the MBC entry in the data set with Escherichia coli [1] and in the data set on Staphylococcus aureus [2] was “inactive” throughout. Also, in the data set with Plasmodium falciparum [3] (setting [9]), the half-maximal inhibitory concentration (IC50) was 3.6 µM. Moreover, the outcome in the data set with Escherichia coli [5] and in the data set with Staphylococcus aureus [4] was inactive.

For the compound `O=c1[nH]c2ccccc2cc1-c1cccc2ccccc12`, the MBC result with Escherichia coli [1] and in the data set with Staphylococcus aureus [2] was “inactive” each time. Further, the half-inhibitory concentration (IC50) entry in the data set on Plasmodium falciparum [3] is given as “Not Active”. Also, the Activity entry in data set [7] and in data set [8] was “Not Active” in each case. For the same compound, the outcome with Escherichia coli [5], in the data set on Staphylococcus aureus [4] and with Plasmodium falciparum [6] was inactive.

Regarding `COc1ccc2c(c1)cc(-c1cccc3ccccc13)c(=O)n2O`, the MBC entry in the data set on Escherichia coli [1] and with Staphylococcus aureus [2] was “inactive” each time. Moreover, the 50% inhibitory concentration (IC50) in the data set on Plasmodium falciparum [3] (setting [9]) was found to be 1.3 µM. Besides, the EC50 in data set [7] came out at 250 µM. The outcome in the data set with Escherichia coli [5] and in the data set with Staphylococcus aureus [4] was inactive.

As to `Cc1ccccc1-c1cc2cc(F)ccc2n(O)c1=O`, the MBC entry in the data set with Escherichia coli [1] and in the data set on Staphylococcus aureus [2] was “inactive” in each case. For the same compound, the IC50 in the data set on Plasmodium falciparum [3] (setting [9]) was determined as 4.8 µM. Further, the EC50 in data set [7] worked out at 290 µM. Moreover, the result in the data set with Escherichia coli [5] and in the data set with Staphylococcus aureus [4] was inactive.

As for `O=c1c(-c2ccccc2)cc2ccccc2n1O`, the MBC result with Escherichia coli [1] and in the data set on Staphylococcus aureus [2] was “inactive” each time. In addition, the half-inhibitory concentration (IC50) with Plasmodium falciparum [3] (setting [9]) was determined as 14 µM. The result in the data set with Escherichia coli [5] and with Staphylococcus aureus [4] was inactive.

As for `COc1ccc2c(c1)cc(-c1ccccc1C)c(=O)n2O`, in the data set with Escherichia coli [1], the MBC result was “inactive”. Besides, the MBC against Staphylococcus aureus [2] came to 3.6 mM (≈ 1010 µg/mL). Also, in the data set on Plasmodium falciparum [3] (setting [9]), the IC50 is 1.3 µM. For the same compound, in data set [7], the EC50 worked out at 280 µM. Also, the result with Escherichia coli [5] was inactive.

Usually MBC stands for the smallest concentration meeting the test's criterion for killing. Broadly, the IC50 is the concentration that inhibits the measured activity by half.
